Experimental data: ChEMBL document CHEMBL1649093, “Phthalazinone pyrazoles as potent, selective, and orally bioavailable inhibitors of Aurora-A kinase” (J Med Chem, 2011)
Converted amounts (≈) assume the structure as drawn. The source made the active and inactive calls. The calls are words filed in the database; no cut-off is given here.

Assays:
Aurora kinase A = target: T1, Aurora kinase A (Homo sapiens, UniProt O14965); assay: Inhibition of Aurora A by ELISA
T1 sequence (O14965 whole entry): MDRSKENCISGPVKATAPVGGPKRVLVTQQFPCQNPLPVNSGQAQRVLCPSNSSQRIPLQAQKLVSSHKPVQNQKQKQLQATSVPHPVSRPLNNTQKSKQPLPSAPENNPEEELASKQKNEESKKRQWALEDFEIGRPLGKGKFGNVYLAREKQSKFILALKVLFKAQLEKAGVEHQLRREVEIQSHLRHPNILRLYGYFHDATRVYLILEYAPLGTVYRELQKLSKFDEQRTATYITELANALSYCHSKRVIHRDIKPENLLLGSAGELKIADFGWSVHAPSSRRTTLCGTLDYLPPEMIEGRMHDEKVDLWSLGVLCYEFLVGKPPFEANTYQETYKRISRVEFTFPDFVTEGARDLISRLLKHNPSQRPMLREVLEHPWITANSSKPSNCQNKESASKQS
Procedure, shortened: (§1)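 ELISA on plates coated with GST fusion carrying histone H3 residues 1-15, blocked with 1 mg/mL I-block. Aurora-A or Aurora-B kinase reacted with compound and 30 μM ATP in kinase buffer with 1 μg/mL I-block; stopped after 40 min with 25 mM EDTA. Phosphorylation read with anti-phospho-histone H3 (Ser10) 6G3 mAb. IC50 from triplicate averages.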

[1] = Selectivity for Aurora A over Aurora B
Aurora kinase B = Aurora kinase B (Homo sapiens, UniProt Q96GD4); assay: Inhibition of Aurora B by ELISA; procedure, shortened: as §1
HCT-116 = assay: Cytotoxicity against human HCT116 cells after 5 days by celltiter-glo assay; format: functional, cell-based; details: HCT-116, 120 h
MCF7 [2] = assay: Cytotoxicity against human MCF7 cells; format: functional, cell-based
COLO 205 = assay: Cytotoxicity against human COLO205 cells; format: functional, cell-based
MCF7 [3] = assay: Induction of cell cycle arrest in human MCF7 cells assessed as accumulation at G2/M phase at 10 uM after 24 hrs by immunostaining; format: functional, cell-based
[4] = Aqueous solubility of the compound; format: physicochemical; details: buffer
Cytochrome P450 2D6 = Cytochrome P450 2D6 (Homo sapiens, UniProt P10635); assay: Inhibition of CYP2D6; format: ADME
Cytochrome P450 2C9 = Cytochrome P450 2C9 (Homo sapiens, UniProt P11712); assay: Inhibition of CYP2C9; format: ADME
[5] = Clearance in rat hepatocytes measured per 10^6 cells; format: ADME, cell-based, Liver, Hepatocyte
[6] = Clearance in mouse microsome measured per mg of protein; format: ADME, Liver; details: microsomes
Cytochrome P450 3A4 = Cytochrome P450 3A4 (Homo sapiens, UniProt P08684); assay: Inhibition of CYP3A4; format: ADME
[7] = Clearance in human microsome measured per mg of protein; format: ADME; details: microsomes
hERG (KCNH2) = hERG (KCNH2) (Homo sapiens, UniProt Q12809); assay: Inhibition of human ERG at 10 uM
hERG (KCNH2), sequence (Q12809 whole entry): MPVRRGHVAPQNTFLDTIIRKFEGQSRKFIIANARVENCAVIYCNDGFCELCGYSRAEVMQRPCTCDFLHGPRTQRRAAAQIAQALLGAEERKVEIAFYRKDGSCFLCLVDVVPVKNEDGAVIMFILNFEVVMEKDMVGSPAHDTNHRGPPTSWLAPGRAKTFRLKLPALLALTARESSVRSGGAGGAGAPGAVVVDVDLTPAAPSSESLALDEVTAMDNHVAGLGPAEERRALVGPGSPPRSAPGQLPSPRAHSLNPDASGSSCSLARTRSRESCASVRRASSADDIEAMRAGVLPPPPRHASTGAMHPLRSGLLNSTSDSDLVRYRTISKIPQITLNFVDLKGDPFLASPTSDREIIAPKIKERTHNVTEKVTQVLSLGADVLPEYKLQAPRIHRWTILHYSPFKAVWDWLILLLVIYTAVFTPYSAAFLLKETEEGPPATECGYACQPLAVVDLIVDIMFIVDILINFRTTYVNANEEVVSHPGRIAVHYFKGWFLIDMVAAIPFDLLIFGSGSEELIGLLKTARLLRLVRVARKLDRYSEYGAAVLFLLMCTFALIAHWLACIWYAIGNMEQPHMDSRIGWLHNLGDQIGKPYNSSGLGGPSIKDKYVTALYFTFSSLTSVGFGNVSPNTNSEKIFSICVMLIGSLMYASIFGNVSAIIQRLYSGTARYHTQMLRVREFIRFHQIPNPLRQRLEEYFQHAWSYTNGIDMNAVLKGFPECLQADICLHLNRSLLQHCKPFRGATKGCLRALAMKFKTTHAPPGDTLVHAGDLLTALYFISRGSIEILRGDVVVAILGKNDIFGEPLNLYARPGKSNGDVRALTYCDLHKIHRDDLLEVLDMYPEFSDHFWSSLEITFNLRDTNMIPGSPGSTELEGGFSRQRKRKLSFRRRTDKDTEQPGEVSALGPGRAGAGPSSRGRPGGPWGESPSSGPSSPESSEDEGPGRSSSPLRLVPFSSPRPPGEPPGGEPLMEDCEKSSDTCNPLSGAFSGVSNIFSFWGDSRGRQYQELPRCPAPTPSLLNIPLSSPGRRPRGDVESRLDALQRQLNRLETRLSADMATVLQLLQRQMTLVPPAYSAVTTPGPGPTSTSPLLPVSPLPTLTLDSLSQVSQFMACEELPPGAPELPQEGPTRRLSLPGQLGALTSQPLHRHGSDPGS

Cytochrome P450 2D6, sequence (P10635 whole entry): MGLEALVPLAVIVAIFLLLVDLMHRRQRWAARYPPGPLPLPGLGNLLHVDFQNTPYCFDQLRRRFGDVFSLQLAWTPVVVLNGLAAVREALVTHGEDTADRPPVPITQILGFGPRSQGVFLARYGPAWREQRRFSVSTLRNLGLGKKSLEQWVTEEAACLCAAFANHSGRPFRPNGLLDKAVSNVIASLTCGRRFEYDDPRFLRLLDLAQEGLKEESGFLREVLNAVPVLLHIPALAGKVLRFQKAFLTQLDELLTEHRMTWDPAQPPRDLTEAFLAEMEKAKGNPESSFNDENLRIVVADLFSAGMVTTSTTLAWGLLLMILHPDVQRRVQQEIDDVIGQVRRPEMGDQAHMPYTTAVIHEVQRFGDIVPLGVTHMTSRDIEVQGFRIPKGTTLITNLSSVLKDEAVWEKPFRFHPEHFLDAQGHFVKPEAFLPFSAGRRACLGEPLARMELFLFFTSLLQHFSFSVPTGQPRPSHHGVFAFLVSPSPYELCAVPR
Aurora kinase B, sequence (Q96GD4 whole entry): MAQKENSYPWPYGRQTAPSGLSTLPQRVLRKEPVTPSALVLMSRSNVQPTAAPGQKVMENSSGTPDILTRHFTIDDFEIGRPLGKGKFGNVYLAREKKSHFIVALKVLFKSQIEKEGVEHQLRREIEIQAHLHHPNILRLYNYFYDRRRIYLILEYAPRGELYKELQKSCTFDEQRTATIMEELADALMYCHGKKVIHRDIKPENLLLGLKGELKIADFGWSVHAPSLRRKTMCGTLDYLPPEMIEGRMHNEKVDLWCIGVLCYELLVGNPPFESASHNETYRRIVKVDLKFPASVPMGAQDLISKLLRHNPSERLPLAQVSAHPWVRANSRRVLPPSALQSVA
Cytochrome P450 2C9, sequence (P11712 whole entry): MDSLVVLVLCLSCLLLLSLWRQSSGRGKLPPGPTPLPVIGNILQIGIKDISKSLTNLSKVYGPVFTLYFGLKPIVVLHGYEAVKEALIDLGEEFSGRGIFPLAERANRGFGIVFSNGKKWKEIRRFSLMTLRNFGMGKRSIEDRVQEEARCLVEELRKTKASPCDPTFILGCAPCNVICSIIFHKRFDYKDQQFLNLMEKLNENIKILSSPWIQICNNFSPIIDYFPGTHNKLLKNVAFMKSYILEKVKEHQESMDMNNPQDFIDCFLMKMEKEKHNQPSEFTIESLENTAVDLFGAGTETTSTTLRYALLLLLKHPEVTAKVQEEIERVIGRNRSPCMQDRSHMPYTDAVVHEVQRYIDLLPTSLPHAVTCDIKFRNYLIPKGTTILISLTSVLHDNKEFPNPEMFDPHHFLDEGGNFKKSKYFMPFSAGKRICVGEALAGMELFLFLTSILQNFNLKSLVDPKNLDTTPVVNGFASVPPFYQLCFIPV
Cytochrome P450 3A4, sequence (P08684 whole entry): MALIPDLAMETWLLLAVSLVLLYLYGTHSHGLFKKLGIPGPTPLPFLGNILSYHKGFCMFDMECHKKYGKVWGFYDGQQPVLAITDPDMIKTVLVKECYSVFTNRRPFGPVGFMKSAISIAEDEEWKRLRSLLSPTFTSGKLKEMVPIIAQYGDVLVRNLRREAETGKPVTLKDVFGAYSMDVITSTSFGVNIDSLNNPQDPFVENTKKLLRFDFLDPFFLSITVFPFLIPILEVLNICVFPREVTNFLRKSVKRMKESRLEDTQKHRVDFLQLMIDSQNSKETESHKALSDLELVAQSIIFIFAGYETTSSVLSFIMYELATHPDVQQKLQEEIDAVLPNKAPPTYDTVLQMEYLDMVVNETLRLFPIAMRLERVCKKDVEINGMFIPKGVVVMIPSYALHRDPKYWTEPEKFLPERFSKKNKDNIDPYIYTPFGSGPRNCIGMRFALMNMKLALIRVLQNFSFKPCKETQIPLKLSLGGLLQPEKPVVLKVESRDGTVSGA

Row | SMILES | IC50 (Aurora kinase A) | Selectivity ratio [1] | IC50 (Aurora kinase B) | solubility [4] | IC50 (Cytochrome P450 2D6) | IC50 (Cytochrome P450 2C9) | hepatocyte CLint [5] | microsomal CLint [6] | IC50 (Cytochrome P450 3A4) | microsomal CLint [7] | IC50 (HCT-116) | IC50 (MCF7 [2]) | IC50 (COLO 205) | Activity (MCF7 [3]) | inhibition at 10 µM (hERG (KCNH2))
1 | Cc1ccc(-n2nc(Nc3cc[nH]n3)c3ccccc3c2=O)cc1 | 1000 nM | > 1000 |  |  |  |  |  |  |  |  |  |  |  |  | 
2 | CC(=O)Nc1ccc(Cn2nc(Nc3cc(C)[nH]n3)c3ccccc3c2=O)cc1 | 93 nM |  | 15 µM |  |  |  |  |  |  |  | 4200 nM | > 30 µM | > 30 µM |  | 
3 | Cc1cc(Nc2nn(Cc3csc(C)n3)c(=O)c3ccccc23)n[nH]1 | 120 nM |  | 24 µM |  |  |  |  |  |  |  | 4180 nM | > 30 µM | > 30 µM |  | 
4 | Cc1cc(Nc2nn(C)c(=O)c3ccccc23)n[nH]1 | 270 nM |  | 17 µM |  |  |  |  |  |  |  | 5200 nM | > 30 µM | > 30 µM |  | 
5 | Cc1cc(Nc2nn(Cc3ccc([N+](=O)[O-])cc3)c(=O)c3ccccc23)n[nH]1 | 109 nM |  | 0.93 µM |  |  |  |  |  |  |  | 1400 nM | > 30 µM |  |  | 
6 | Cc1cc(Nc2nn(Cc3ccccc3)c(=O)c3ccccc23)n[nH]1 |  | > 1000 | > 100 µM | 1.9 µg/mL (≈ 5.73 µM) | > 50 µM | 42 µM | 2.4 µL/min/1e6 cells | 28 µL/min/mg | > 50 µM | 7.4 µL/min/mg | 1500 nM | 12.6 µM | 4.4 µM | Active | 
7 | COc1cccc(C(=O)Cn2nc(Nc3cc(C)[nH]n3)c3ccccc3c2=O)c1 | 100 nM | > 1000 | 67 µM |  |  |  |  |  |  |  | 2700 nM | > 30 µM | > 30 µM |  | 
8 | Cc1cc(Nc2nn(CC(=O)c3ccccc3)c(=O)c3ccccc23)n[nH]1 | 71 nM | > 1000 | > 100 µM |  |  |  |  |  |  |  | 5440 nM | > 30 µM | > 30 µM |  | 
9 | COc1ccc(C(=O)Cn2nc(Nc3cc(C)[nH]n3)c3ccccc3c2=O)cc1 | 67 nM | > 1000 | > 100 µM |  |  |  |  |  |  |  | > 30000 nM | > 30 µM | > 30 µM |  | 
10 | Cc1cc(Nc2nn(-c3ccc(C(C)(C)C)cc3)c(=O)c3ccccc23)n[nH]1 | 240 nM | > 1000 | > 50 µM |  |  |  |  |  |  |  | 60 nM | 0.78 µM |  |  | 
11 | Cc1cc(Nc2nn(-c3ccc(Cl)cc3)c(=O)c3ccccc23)n[nH]1 | 93 nM | > 1000 | > 100 µM |  |  |  |  |  |  |  | 820 nM | 11.4 µM | 2.2 µM |  | 
12 | CC(=O)Nc1ccc(Cn2nc(Nc3cc[nH]n3)c3ccccc3c2=O)cc1 |  |  | 34 µM |  |  |  |  |  |  |  | > 30000 nM | > 30 µM |  |  | 
13 | Cc1cc(Nc2nn(-c3ccccc3)c(=O)c3ccccc23)n[nH]1 |  |  |  | 1.2 µg/mL (≈ 3.78 µM) | > 50 µM | > 50 µM | 2.3 µL/min/1e6 cells | 15.7 µL/min/mg | > 50 µM |  |  |  |  |  | 20%
14 | Cc1cc(Nc2nn(CC(C)C)c(=O)c3ccccc23)n[nH]1 | 115 nM |  | 34 µM |  |  |  |  |  |  |  | 1100 nM | 4.2 µM |  |  | 
15 | O=c1c2ccccc2c(Nc2n[nH]c3ccccc23)nn1-c1ccccc1 | 14000 nM | > 1000 |  |  |  |  |  |  |  |  |  |  |  |  | 
16 | Cc1cc(Nc2n[nH]c(=O)c3ccccc23)n[nH]1 | 650 nM | > 1000 | 22 µM |  |  |  |  |  |  |  |  |  |  |  | 
17 | Cc1cc(Nc2nn(Cc3ccncc3)c(=O)c3ccccc23)n[nH]1 | 270 nM |  | 27 µM |  |  |  |  |  |  |  | 20200 nM | > 30 µM | 13 µM |  | 
18 | Cc1cc(Nc2nn(CC(=O)c3ccc(C(F)(F)F)cc3)c(=O)c3ccccc23)n[nH]1 | 720 nM | > 1000 | > 100 µM |  |  |  |  |  |  |  | > 30000 nM | > 30 µM | > 30 µM |  | 

More lines, main results first:

Row | IC50 (Aurora kinase A) | Selectivity ratio [1] | IC50 (Aurora kinase B) | solubility [4] | IC50 (Cytochrome P450 2D6) | IC50 (Cytochrome P450 2C9) | hepatocyte CLint [5] | microsomal CLint [6] | IC50 (Cytochrome P450 3A4) | microsomal CLint [7] | SMILES | IC50 (HCT-116) | IC50 (MCF7 [2]) | IC50 (COLO 205) | Activity (MCF7 [3]) | inhibition at 10 µM (hERG (KCNH2))
19 | 29 nM |  | > 100 µM |  |  |  |  |  |  |  | COc1ccc(-n2nc(Nc3cc(C)[nH]n3)c3ccccc3c2=O)cc1 | 700 nM | 3.6 µM | 3.7 µM |  | 
20 | 56 nM |  | 34 µM |  |  |  |  |  |  |  | Cc1cc(Nc2nn(Cc3ccc(S(C)(=O)=O)cc3)c(=O)c3ccccc23)n[nH]1 | 1700 nM | 4.5 µM | 4.5 µM |  | 
21 | 32 nM |  | 46 µM |  |  |  |  |  |  |  | COc1ccc(Cn2nc(Nc3cc(C)[nH]n3)c3ccccc3c2=O)cc1 | 1200 nM | > 30 µM | 4.2 µM |  | 
22 | 37 nM |  | > 100 µM |  |  |  |  |  |  |  | Cc1cc(Nc2nn(-c3ccc(F)cc3)c(=O)c3ccccc23)n[nH]1 | 800 nM | 1.6 µM | 1.6 µM |  | 
23 | 24 nM | > 1000 | > 100 µM |  |  |  |  |  |  |  | Cc1cccc(-n2nc(Nc3cc(C)[nH]n3)c3ccccc3c2=O)c1 | 2300 nM | 2.9 µM | 3.2 µM |  | 
24 | 49 nM | > 1000 | > 100 µM |  |  |  |  |  |  |  | Cc1cc(Nc2nn(Cc3cc(F)cc(F)c3)c(=O)c3ccccc23)n[nH]1 | 500 nM | 2.6 µM | 2.3 µM |  | 
25 | 17 nM |  | 12.7 µM |  |  |  |  |  |  |  | Cc1cc(Nc2nn(Cc3cccnc3)c(=O)c3ccccc23)n[nH]1 | 2900 nM | 13.4 µM | 4.1 µM |  | 
26 | 35 nM | > 1000 | 30 µM | 7 µg/mL (≈ 24.7 µM) | > 50 µM | > 50 µM |  |  | > 50 µM |  | Cc1cc(Nc2nn(C(C)C)c(=O)c3ccccc23)n[nH]1 | 400 nM | 1.6 µM | 1.7 µM |  | 
27 | 36 nM | > 1000 | 28 µM |  |  |  |  |  |  |  | COc1cccc(Cn2nc(Nc3cc(C)[nH]n3)c3ccccc3c2=O)c1 | 660 nM | > 30 µM | 3.6 µM |  | 
28 | 66 nM | > 1000 | 15 µM |  |  |  |  |  |  |  | Cc1cc(Nc2nn(CC(F)(F)F)c(=O)c3ccccc23)n[nH]1 | 1800 nM | 4.5 µM |  |  | 
29 | 23 nM | > 1000 | > 100 µM |  |  |  |  |  |  |  | Cc1ccc(-n2nc(Nc3cc(C)[nH]n3)c3ccccc3c2=O)cc1 | 240 nM | > 30 µM | 3.6 µM |  | 
30 | 25 nM |  | > 100 µM |  |  |  |  |  |  |  | Cc1cc(Nc2nn(Cc3cc(F)ccc3F)c(=O)c3ccccc23)n[nH]1 | 570 nM | > 30 µM | 3.8 µM |  | 
31 | 14 nM | > 1000 | 69 µM |  |  |  |  |  |  |  | Cc1cc(Nc2nn(Cc3ccc(F)cc3)c(=O)c3ccccc23)n[nH]1 | 1400 nM | > 30 µM | 17 µM |  | 
